ChEMBL document CHEMBL1938282 (J Med Chem, 2011)

Key:
[1] = molecular target: T1, Amine oxidase [flavin-containing] A (Bos taurus, UniProt P21398); experiment: Inhibition of bovine brain MAOA using kynuramine as a substrate after 30 mins by spectrofluorometric method
T1 sequence (P21398 whole entry): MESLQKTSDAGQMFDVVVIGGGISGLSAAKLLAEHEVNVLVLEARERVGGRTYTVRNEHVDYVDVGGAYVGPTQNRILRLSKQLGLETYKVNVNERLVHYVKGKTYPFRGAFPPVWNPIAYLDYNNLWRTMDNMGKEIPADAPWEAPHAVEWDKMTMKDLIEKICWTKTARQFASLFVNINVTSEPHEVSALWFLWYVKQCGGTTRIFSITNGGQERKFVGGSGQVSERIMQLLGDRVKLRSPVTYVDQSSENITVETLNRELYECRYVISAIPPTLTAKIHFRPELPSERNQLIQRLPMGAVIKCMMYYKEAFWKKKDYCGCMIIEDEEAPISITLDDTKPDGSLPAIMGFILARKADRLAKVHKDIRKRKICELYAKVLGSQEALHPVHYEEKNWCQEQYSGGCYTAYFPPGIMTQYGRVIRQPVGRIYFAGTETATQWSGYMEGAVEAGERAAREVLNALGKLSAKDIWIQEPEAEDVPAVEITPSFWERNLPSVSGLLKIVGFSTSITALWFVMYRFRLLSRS
Outline: (§1)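 Mitochondria isolated from beef brain were pretreated for 30 min at 38 °C with 1 μM L-deprenyl to isolate MAO-A, or with 1 μM clorgyline to isolate MAO-B. Compounds in DMSO were preincubated for 30 min at 38 °C in potassium phosphate buffer at pH 7.4. Kynuramine was then added at four concentrations (5 μM–0.1 mM final) for 30 min.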

[2] = molecular target: T2, Amine oxidase [flavin-containing] B (Bos taurus, UniProt P56560); experiment: Inhibition of bovine brain MAOB using kynuramine as a substrate after 30 mins by spectrofluorometric method; outline: as §1
T2 sequence (P56560 whole entry): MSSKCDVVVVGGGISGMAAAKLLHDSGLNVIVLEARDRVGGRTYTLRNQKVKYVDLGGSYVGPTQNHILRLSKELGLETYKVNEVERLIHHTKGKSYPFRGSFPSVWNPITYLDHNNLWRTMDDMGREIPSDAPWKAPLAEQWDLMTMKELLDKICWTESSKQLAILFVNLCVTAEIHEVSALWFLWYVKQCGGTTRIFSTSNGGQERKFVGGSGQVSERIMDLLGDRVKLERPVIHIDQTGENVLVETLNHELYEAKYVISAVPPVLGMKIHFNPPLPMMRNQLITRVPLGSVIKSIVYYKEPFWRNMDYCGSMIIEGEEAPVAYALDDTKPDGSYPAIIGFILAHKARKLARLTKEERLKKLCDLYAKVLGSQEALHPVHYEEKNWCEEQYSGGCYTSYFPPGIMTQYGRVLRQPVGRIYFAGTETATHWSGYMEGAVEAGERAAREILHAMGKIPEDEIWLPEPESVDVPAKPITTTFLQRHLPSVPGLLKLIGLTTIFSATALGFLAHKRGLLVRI

Bos taurus = organism: Bos taurus; experiment: Selectivity index, ratio of Ki for bovine MAOB to Ki for bovine MAOA
Outline: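 Selectivity was calculated as Ki(MAO-B)/Ki(MAO-A). Each Ki came from a Dixon plot of kynuramine deamination by beef brain mitochondria, with 1 μM clorgyline present for MAO-B or 1 μM L-deprenyl for MAO-A, read fluorimetrically.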

Structure (SMILES) | Ki [1] | Ki [2] | Ratio Ki (Bos taurus)
Cn1ccc(N2C[C@H](CO)OC2=O)c1 | 1000 nM | > 10000 nM | > 10
C=CCn1ccc(N2C[C@H](COC)OC2=O)c1 | 1 nM | 200000 nM | 200000
COC[C@H]1CN(c2ccc(OCC[C@@H](O)C(F)(F)F)cc2)C(=O)O1 [BEFLOXATONE] | 2.5 nM | 220 nM | 88
COC[C@H]1CN(c2ccn(C)c2)C(=O)O1 | 300 nM | 170000 nM | 567
C=CCn1ccc(N2C[C@H](CNC)OC2=O)c1 | 100 nM | 2000 nM | 20
C=CCn1ccc(N2C[C@H](CO)OC2=O)c1 | 350 nM | 625000 nM | 1790
C=CCn1ccc(N2C[C@H](CN=[N+]=[N-])OC2=O)c1 | 4 nM | 100000 nM | 25000
Cn1ccc(N2C[C@H](CN=[N+]=[N-])OC2=O)c1 | 200 nM | 360000 nM | 1800
CCn1ccc(N2C[C@H](CN=[N+]=[N-])OC2=O)c1 | 0.8 nM | 20000 nM | 25000
CCn1ccc(N2C[C@H](CNC)OC2=O)c1 | 80 nM | 18000 nM | 225
Cn1ccc(N2C[C@H](CN)OC2=O)c1 | 10 nM | 180000 nM | 18000
CCn1ccc(N2C[C@H](CN)OC2=O)c1 | 130 nM | 25000 nM | 192
CCn1ccc(N2C[C@H](COC)OC2=O)c1 | 0.6 nM | 1300 nM | 2170
CCn1ccc(N2C[C@H](CO)OC2=O)c1 | 3 nM | 300 nM | 100
C=CCn1ccc(N2C[C@H](CN)OC2=O)c1 | 700 nM | 8000 nM | 11
CNC[C@H]1CN(c2ccn(C)c2)C(=O)O1 | 7 nM | > 100000 nM | > 14300
